Assay [1] can be described thus: Antitumor activity against mouse advanced Lewis lung carcinoma allografted in BDF1 mouse assessed as increase in host life span at 30 mg/kg, ip administered as single dose on 7th day post-tumor implantation. Conditions: route intraperitoneal. The class given is functional. An outline of the steps:
(§1)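 BDF1 mice (C57Blk/6 × DBA/2) implanted sc by trocar with about 40 mg Lewis lung tumor fragments from bacteriologically sterile donors. Advanced-disease groups held tumors of about 400 mg by day 6-7, sized by caliper (w = ab²/2). Single ip injection on day 7, in water or saline vehicle, at or below the LD10 in normal mice. Tumors measured at least twice weekly.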

Assay [2] concerns Mus musculus. Put plainly: Antitumor activity against mouse advanced Lewis lung carcinoma allografted in ip dosed BDF1 mouse assessed as disease cure administered as single dose on day 6 or 7 post-tumor implantation. The class given is functional, organism-based. An outline of the steps:
(§2)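 BDF1 mice (C57Blk/6 × DBA/2) implanted sc by trocar with Lewis lung tumor fragments of about 40 mg, taken only from bacteriologically sterile donor tumors. Mice bearing tumors of about 400 mg (day 6-7) were selected. Each received a single ip dose on day 7, at or below the LD10 in normal mice. Groups were of 10 mice. Tumor weight was taken from calipers as w = ab²/2, measured at least twice weekly. Matched non-tumor mice served as toxicity controls.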

Assay [3] can be described thus: Antitumor activity against mouse advanced Lewis lung carcinoma allografted in BDF1 mouse assessed as increase in host life span at 29 mg/kg, ip administered as single dose on 7th day post-tumor implantation. The format is functional. Conditions: route intraperitoneal. Put shortly: as §1
Assay [4] concerns Mus musculus. Kind of assay: Antitumor activity against mouse advanced Lewis lung carcinoma allografted in BDF1 mouse assessed as disease cure at 90 mg/kg, ip administered as single dose on 7th day post-tumor implantation measured for 80 days post-drug treatment. The class given is functional, organism-based. Set-up: dose 90 mg/kg. Put shortly:
as §2

Assay [5] can be described thus: Antitumor activity against mouse advanced Lewis lung carcinoma allografted in ip dosed BDF1 mouse assessed as increase in host lifespan administered as single dose on day 6 or 7 post-tumor implantation. The class given is functional. Put shortly:
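Advanced Lewis lung model: about 40 mg fragments implanted sc by trocar into BDF1 mice, and mice with tumors of about 400 mg (day 6-7) selected. Tumor weight from calipers, w = ab²/2. Agent given as one ip dose in distilled water or physiological saline. Nontumor-bearing mice received matching doses as toxicity controls.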

The nature of assay [6]: Antitumor activity against mouse advanced Lewis lung carcinoma allografted in BDF1 mouse assessed as increase in host life span at 90 mg/kg, ip administered as single dose on 7th day post-tumor implantation. The format is functional. As to conditions: route intraperitoneal. Put shortly: as §1
The nature of assay [7]: Antitumor activity against mouse advanced Lewis lung carcinoma allografted in BDF1 mouse assessed as increase in host life span at 36 mg/kg, ip administered as single dose on 7th day post-tumor implantation. The class given is functional. As to conditions: route intraperitoneal. An outline of the steps: as §1
The test system of assay [8] is Mus musculus. Put plainly: Antitumor activity against mouse advanced Lewis lung carcinoma allografted in ip dosed BDF1 mouse assessed as complete regression of established tumor administered as single dose on day 6 or 7 post-tumor implantation. The format is functional, organism-based. Put shortly:
as §2

Assay [9] deals with Mus musculus. Put plainly: Antitumor activity against mouse advanced Lewis lung carcinoma allografted in BDF1 mouse assessed as complete regression of established tumor at 36 mg/kg, ip administered as single dose on 7th day post-tumor implantation. The class given is functional, organism-based. Set-up: dose 36 mg/kg. An outline of the steps:
as §2

Assay [10] deals with Mus musculus. Kind of assay: Antitumor activity against mouse advanced Lewis lung carcinoma allografted in BDF1 mouse assessed as disease cure at 36 mg/kg, ip administered as single dose on 7th day post-tumor implantation measured for 80 days post-drug treatment. The class given is functional, organism-based. Set-up: dose 36 mg/kg. Put shortly:
as §2

For assay [11], the system named is Mus musculus. Kind of assay: Antitumor activity against mouse advanced Lewis lung carcinoma allografted in BDF1 mouse assessed as disease cure at 11 mg/kg, ip administered as single dose on 7th day post-tumor implantation measured for 80 days post-drug treatment. Set-up: dose 11 mg/kg. The class given is functional, organism-based. An outline of the steps: as §2

Assay [12] can be described thus: Antitumor activity against mouse advanced Lewis lung carcinoma allografted in BDF1 mouse assessed as increase in host life span at 11 mg/kg, ip administered as single dose on 7th day post-tumor implantation. The format is functional. As to conditions: route intraperitoneal. Put shortly: as §1
Assay [13] is described as follows: Antitumor activity against mouse advanced Lewis lung carcinoma allografted in BDF1 mouse assessed as increase in host life span at 45 mg/kg, ip administered as single dose on 7th day post-tumor implantation. The class given is functional. As to conditions: route intraperitoneal. An outline of the steps: as §1
For assay [14], the system named is Mus musculus. Kind of assay: Antitumor activity against mouse advanced Lewis lung carcinoma allografted in BDF1 mouse assessed as disease cure at 30 mg/kg, ip administered as single dose on 7th day post-tumor implantation measured for 80 days post-drug treatment. The class given is functional, organism-based. Set-up: dose 30 mg/kg. An outline of the steps:
as §2

Assay [15] concerns Mus musculus. Kind of assay: Antitumor activity against mouse advanced Lewis lung carcinoma allografted in BDF1 mouse assessed as complete regression of established tumor at 30 mg/kg, ip administered as single dose on 7th day post-tumor implantation. The class given is functional, organism-based. On the set-up: dose 30 mg/kg. An outline of the steps:
as §2

Assay [16] relates to Mus musculus. Put plainly: Antitumor activity against mouse advanced Lewis lung carcinoma allografted in BDF1 mouse assessed as disease cure at 45 mg/kg, ip administered as single dose on 7th day post-tumor implantation measured for 80 days post-drug treatment. Set-up: dose 45 mg/kg. The format is functional, organism-based. Put shortly:
as §2

The test system of assay [17] is Mus musculus. Put plainly: Antitumor activity against mouse advanced Lewis lung carcinoma allografted in BDF1 mouse assessed as disease cure at 67 mg/kg, ip administered as single dose on 7th day post-tumor implantation measured for 80 days post-drug treatment. Set-up: dose 67 mg/kg. The class given is functional, organism-based. An outline of the steps:
as §2

The nature of assay [18]: Antitumor activity against mouse advanced Lewis lung carcinoma allografted in BDF1 mouse assessed as increase in host life span at 67 mg/kg, ip administered as single dose on 7th day post-tumor implantation. The class given is functional. Conditions: route intraperitoneal. Put shortly:
as §1

Active and inactive are the calls of the source. The calls are words filed in the database; no cut-off is given here.

As usually defined, the ILS is how much longer treated animals lived than controls. As to `CCOC(=O)[C@H]1CC[C@H](NC(=O)N(CCCl)N=O)CC1`, in [1], the increase in life span (ILS) at 30 mg/kg was 68%. Besides, in the assay with Mus musculus [2], the result was Active. In addition, the ILS at 29 mg/kg in assay [3] came to 75%.
Consider `O=NN(CCCl)C(=O)N[C@H]1CCCC[C@H]1Cl` (relative stereo), for which the outcome with Mus musculus [4] and in the assay on Mus musculus [2] was inactive. Moreover, the ILS in assay [5] is reported as above 25%. In assay [6], the ILS at 90 mg/kg came out at 62%.
Regarding `CC(=O)O[C@H]1CC[C@H](NC(=O)N(CCCl)N=O)CC1`, the ILS at 36 mg/kg in assay [7] is 34%. Moreover, the increase in lifespan (ILS) in [5] is above 25%. Further, the inhibition result with Mus musculus [8] and with Mus musculus [9] was “inactive” each time. Moreover, the outcome with Mus musculus [10] and in the assay on Mus musculus [2] was inactive.
`O=NN(CCCl)C(=O)NC1CCS(=O)(=O)CC1`: the ILS in assay [5] is above 25%. Further, the inhibition result in the assay with Mus musculus [8] was “inactive”. The result in the assay on Mus musculus [11] and in the assay on Mus musculus [2] was inactive. Besides, the ILS at 11 mg/kg in assay [12] stood at 27%.
`CCOC(=O)[C@H]1CCC[C@@H](NC(=O)N(CCCl)N=O)C1` (relative stereo): the ILS at 45 mg/kg in assay [13] came to 0%. Also, the result in the assay with Mus musculus [14], with Mus musculus [2] and in the assay on Mus musculus [16] was inactive. The ILS at 30 mg/kg in assay [1] amounted to 62%. Moreover, the inhibition entry with Mus musculus [8] was “Active”. Moreover, in the assay with Mus musculus [15], the inhibition result was “inactive”.
`CC[C@H]1CC[C@H](NC(=O)N(CCCl)N=O)CC1`: the inhibition entry in the assay on Mus musculus [8] is “Active”. Further, the result with Mus musculus [17] and in the assay with Mus musculus [2] was inactive. For the same molecule, the ILS at 67 mg/kg in assay [18] came out at 17%.
